Test results: ChEMBL document CHEMBL1240405, “Activity of a new cephalosporin, CXA-101 (FR264205), against beta-lactam-resistant Pseudomonas aeruginosa mutants selected in vitro and after antipseudomonal treatment of intensive care unit patients” (2010)
≈ marks a conversion by molar mass, not a printed value.

How the values were obtained:
Assay type in all cases: functional
[1] = system: Pseudomonas aeruginosa; assay: Antimicrobial activity against beta-lactam resistant Pseudomonas aeruginosa PAO1 by broth microdilution method
Procedure, shortened: (§1)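 Broth microdilution MICs per CLSI M100-S18, over 0.12 to 256 μg/ml. Strains are PAO1 and its mutants. oprD mutants were selected overnight on Mueller-Hinton agar with 4 μg/ml imipenem, passaged antibiotic-free, then confirmed by oprD amplification and sequencing. PAO1 and ATCC 27853 were run alongside as quality controls.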

[2] = system: Pseudomonas aeruginosa; assay: Antimicrobial activity against beta-lactam resistant Pseudomonas aeruginosa PAO1 deficient in ampD and ampDh3 gene selected in vitro after antipseudomonal treatment of intensive care unit patient by broth microdilution method; procedure, shortened: as §1
[3] = system: Pseudomonas aeruginosa; assay: Antimicrobial activity against beta-lactam resistant Pseudomonas aeruginosa PAO1 deficient in ampD, […] gene selected in vitro after antipseudomonal treatment of intensive care unit patient by broth microdilution method; procedure, shortened: as §1
[4] = system: Pseudomonas aeruginosa; assay: Antimicrobial activity against beta-lactam resistant Pseudomonas aeruginosa PAO1 deficient in ampD and dacB gene selected in vitro after antipseudomonal treatment of intensive care unit patient by broth microdilution method; procedure, shortened: as §1
[5] = system: Pseudomonas aeruginosa; assay: Antimicrobial activity against beta-lactam resistant Pseudomonas aeruginosa PAOD2 harboring oprD spontaneous mutant selected in vitro after antipseudomonal treatment of intensive care unit patient by broth microdilution method; procedure, shortened: as §1
[6] = system: Pseudomonas aeruginosa; assay: Antimicrobial activity against beta-lactam resistant Pseudomonas aeruginosa PAOD3 harboring oprD spontaneous mutant selected in vitro after antipseudomonal treatment of intensive care unit patient by broth microdilution method; procedure, shortened: as §1
[7] = system: Pseudomonas aeruginosa; assay: Antimicrobial activity against beta-lactam resistant Pseudomonas aeruginosa PAOD1 harboring oprD spontaneous mutant and deficient in ampD gene selected in vitro after antipseudomonal treatment of intensive care unit patient by broth microdilution method; procedure, shortened: as §1
[8] = system: Pseudomonas aeruginosa; assay: Antimicrobial activity against beta-lactam resistant beta-lactam resistant Pseudomonas aeruginosa PAOD3 harboring oprD spontaneous mutant and deficient in ampD gene selected in vitro after antipseudomonal treatment of intensive care unit patient by broth microdilution method; procedure, shortened: as §1
[9] = system: Pseudomonas aeruginosa; assay: Antimicrobial activity against beta-lactam resistant Pseudomonas aeruginosa PAOD1 harboring oprD spontaneous mutant and deficient in dacB gene selected in vitro after antipseudomonal treatment of intensive care unit patient by broth microdilution method; procedure, shortened: as §1
[10] = system: Pseudomonas aeruginosa; assay: Antimicrobial activity against beta-lactam resistant Pseudomonas aeruginosa PAOD2 harboring oprD spontaneous mutant and deficient in dacB gene selected in vitro after antipseudomonal treatment of intensive care unit patient by broth microdilution method; procedure, shortened: as §1
[11] = system: Pseudomonas aeruginosa; assay: Antimicrobial activity against beta-lactam resistant Pseudomonas aeruginosa PAOD3 harboring oprD spontaneous mutant and deficient in dacB gene selected in vitro after antipseudomonal treatment of intensive care unit patient by broth microdilution method; procedure, shortened: as §1
[12] = system: Pseudomonas aeruginosa; assay: Antimicrobial activity against beta-lactam resistant Pseudomonas aeruginosa PA01 deficient in dacB gene by broth microdilution method; procedure, shortened: as §1
[13] = system: Pseudomonas aeruginosa; assay: Induction of ampC expression in beta-lactam resistant Pseudomonas aeruginosa PAO1 at 50 ug/mL
Procedure, shortened: (§2)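 ampC expression measured by real-time RT-PCR in PAO1 and its mutants, under basal conditions and after induction with 50 μg/ml cefoxitin.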

[14] = system: Pseudomonas aeruginosa; assay: Induction of ampC expression in beta-lactam resistant Pseudomonas aeruginosa PAO1 deficient in ampD gene selected in vitro after antipseudomonal treatment of intensive care unit patient at 50 ug/mL; procedure, shortened: as §2
[15] = system: Pseudomonas aeruginosa; assay: Induction of ampC expression in beta-lactam resistant Pseudomonas aeruginosa PAO1 deficient in ampD and ampDh3 gene selected in vitro after antipseudomonal treatment of intensive care unit patient at 50 ug/mL; procedure, shortened: as §2
[16] = system: Pseudomonas aeruginosa; assay: Induction of ampC expression in beta-lactam resistant Pseudomonas aeruginosa PAO1 deficient in ampD, […] gene selected in vitro after antipseudomonal treatment of intensive care unit patient at 50 ug/mL; procedure, shortened: as §2
[17] = system: Pseudomonas aeruginosa; assay: Induction of ampC expression in beta-lactam resistant Pseudomonas aeruginosa PA01 deficient in dacB gene at 50 ug/mL; procedure, shortened: as §2
[18] = system: Pseudomonas aeruginosa; assay: Induction of ampC expression in beta-lactam resistant Pseudomonas aeruginosa PAO1 deficient in ampD and dacB gene selected in vitro after antipseudomonal treatment of intensive care unit patient at 50 ug/ml; procedure, shortened: as §2
[19] = system: Pseudomonas aeruginosa; assay: Antimicrobial activity against beta-lactam resistant Pseudomonas aeruginosa PAO1 deficient in ampD gene selected in vitro after antipseudomonal treatment of intensive care unit patient by broth microdilution method; procedure, shortened: as §1
[20] = system: Pseudomonas aeruginosa; assay: Antimicrobial activity against beta-lactam resistant Pseudomonas aeruginosa PAOD1 harboring oprD spontaneous mutant selected in vitro after antipseudomonal treatment of intensive care unit patient by broth microdilution method; procedure, shortened: as §1
[21] = system: Pseudomonas aeruginosa; assay: Antimicrobial activity against beta-lactam resistant Pseudomonas aeruginosa PAOD2 harboring oprD spontaneous mutant and deficient in ampD gene by selected in vitro after antipseudomonal treatment of intensive care unit patient by broth microdilution method; procedure, shortened: as §1
[22] = system: Pseudomonas aeruginosa; assay: Antimicrobial activity against Pseudomonas aeruginosa clinical isolate assessed as resistant isolates selected in vitro after antipseudomonal treatment of intensive care unit patient by CLSI method

Compound	MIC [1] [µg/mL]	MIC [2] [µg/mL]	MIC [3] [µg/mL]	MIC [4] [µg/mL]	MIC [5] [µg/mL]	MIC [6] [µg/mL]	MIC [7] [µg/mL]	MIC [8] [µg/mL]	MIC [9] [µg/mL]	MIC [10] [µg/mL]	MIC [11] [µg/mL]	MIC [12] [µg/mL]	also measured
CO/N=C(\C(=O)N[C@@H]1C(=O)N2C(C(=O)[O-])=C(C[N+]3(C)CCCC3)CS[C@H]12)c1csc(N)n1	2 (≈ 4.16 µM)	8 (≈ 16.6 µM)	8 (≈ 16.6 µM)	32 (≈ 66.6 µM)	2 (≈ 4.16 µM)	2 (≈ 4.16 µM)	4 (≈ 8.32 µM)	8 (≈ 16.6 µM)	32 (≈ 66.6 µM)	32 (≈ 66.6 µM)	32 (≈ 66.6 µM)	16 (≈ 33.3 µM)	–
C[C@H]1[C@H](NC(=O)/C(=N\OC(C)(C)C(=O)O)c2csc(N)n2)C(=O)N1S(=O)(=O)O [AZTREONAM]	4 (≈ 9.19 µM)	32 (≈ 73.5 µM)	32 (≈ 73.5 µM)	128 (≈ 294 µM)	4 (≈ 9.19 µM)	4 (≈ 9.19 µM)	8 (≈ 18.4 µM)	8 (≈ 18.4 µM)	32 (≈ 73.5 µM)	32 (≈ 73.5 µM)	32 (≈ 73.5 µM)	32 (≈ 73.5 µM)	–
CO[C@@]1(NC(=O)Cc2cccs2)C(=O)N2C(C(=O)O)=C(COC(N)=O)CS[C@@H]21 [CEFOXITIN]	–	–	–	–	–	–	–	–	–	–	–	–	fold change (FC) [13]: 50; fold change (FC) [14]: 134; fold change (FC) [15]: 1014; fold change (FC) [16]: 1105; fold change (FC) [17]: 232; fold change (FC) [18]: 1950
CC(C)(O/N=C(\C(=O)N[C@@H]1C(=O)N2C(C(=O)[O-])=C(C[n+]3ccccc3)CS[C@H]12)c1csc(N)n1)C(=O)O [CEFTAZIDIME]	2 (≈ 3.66 µM)	32 (≈ 58.5 µM)	32 (≈ 58.5 µM)	128 (≈ 234 µM)	2 (≈ 3.66 µM)	2 (≈ 3.66 µM)	16 (≈ 29.3 µM)	16 (≈ 29.3 µM)	32 (≈ 58.5 µM)	32 (≈ 58.5 µM)	32 (≈ 58.5 µM)	32 (≈ 58.5 µM)	MIC [19]: 8 µg/mL (≈ 14.6 µM); MIC [20]: 2 µg/mL (≈ 3.66 µM); MIC [21]: 16 µg/mL (≈ 29.3 µM); Activity [22]: 81%
